Drawing on ChEMBL document CHEMBL1152560, “Substituted 2-arylbenzothiazoles as kinase inhibitors: hit-to-lead optimization” (Bioorg Med Chem, 2009), this text covers residual activity and EC50 for 3 compounds.

Usually EC50 stands for the concentration that produces a half-maximal response. A lower EC50 goes with a more potent agent.

Where only a bound is given, the exact number is not on record here.

In test [1] the target is T1, Phosphorylase b kinase gamma catalytic chain, liver/testis isoform (Homo sapiens) (UniProt P15735).
T1 sequence (whole entry): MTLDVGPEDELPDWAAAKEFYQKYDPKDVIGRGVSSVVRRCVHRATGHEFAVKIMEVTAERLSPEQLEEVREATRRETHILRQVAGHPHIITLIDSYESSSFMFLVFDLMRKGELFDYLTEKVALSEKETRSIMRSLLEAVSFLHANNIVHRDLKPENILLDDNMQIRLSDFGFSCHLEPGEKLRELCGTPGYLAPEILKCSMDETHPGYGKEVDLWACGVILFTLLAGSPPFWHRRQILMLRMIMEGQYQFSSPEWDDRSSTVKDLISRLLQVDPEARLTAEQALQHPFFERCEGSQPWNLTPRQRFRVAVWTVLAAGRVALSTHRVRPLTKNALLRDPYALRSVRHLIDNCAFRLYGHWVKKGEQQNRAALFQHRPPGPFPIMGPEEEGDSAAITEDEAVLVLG
Description: Residual activity of PHKG2 at 1 uM by microplate scintillation counting.

Test [2] concerns the target Receptor tyrosine-protein kinase erbB-2 (Homo sapiens, UniProt P04626). Description: Residual activity of ERBB2 at 0.1 uM by microplate scintillation counting.
For test [3], the target named is Mitogen-activated protein kinase 9 (Homo sapiens) (UniProt P45984). Description: Residual activity of JNK2 at 0.1 uM by microplate scintillation counting.
The target of test [4] is Hepatocyte growth factor receptor (Homo sapiens) (UniProt P08581). Briefly: Residual activity of MET at 1 uM by microplate scintillation counting.
In test [5] the target is Proto-oncogene tyrosine-protein kinase receptor Ret (Homo sapiens) (UniProt P07949). Description: Residual activity of RET at 1 uM by microplate scintillation counting.
Test [6] has as its target Mitogen-activated protein kinase 9 (Homo sapiens) (UniProt P45984). Briefly: Residual activity of JNK2 at 10 uM by microplate scintillation counting.
In test [7] the target is RAC-beta serine/threonine-protein kinase (Homo sapiens) (UniProt P31751). Briefly: Residual activity of AKT2 at 1 uM by microplate scintillation counting.
Test [8] concerns the target T2, Cytoplasmic tyrosine-protein kinase BMX (Homo sapiens) (UniProt P51813).
T2 sequence (whole entry): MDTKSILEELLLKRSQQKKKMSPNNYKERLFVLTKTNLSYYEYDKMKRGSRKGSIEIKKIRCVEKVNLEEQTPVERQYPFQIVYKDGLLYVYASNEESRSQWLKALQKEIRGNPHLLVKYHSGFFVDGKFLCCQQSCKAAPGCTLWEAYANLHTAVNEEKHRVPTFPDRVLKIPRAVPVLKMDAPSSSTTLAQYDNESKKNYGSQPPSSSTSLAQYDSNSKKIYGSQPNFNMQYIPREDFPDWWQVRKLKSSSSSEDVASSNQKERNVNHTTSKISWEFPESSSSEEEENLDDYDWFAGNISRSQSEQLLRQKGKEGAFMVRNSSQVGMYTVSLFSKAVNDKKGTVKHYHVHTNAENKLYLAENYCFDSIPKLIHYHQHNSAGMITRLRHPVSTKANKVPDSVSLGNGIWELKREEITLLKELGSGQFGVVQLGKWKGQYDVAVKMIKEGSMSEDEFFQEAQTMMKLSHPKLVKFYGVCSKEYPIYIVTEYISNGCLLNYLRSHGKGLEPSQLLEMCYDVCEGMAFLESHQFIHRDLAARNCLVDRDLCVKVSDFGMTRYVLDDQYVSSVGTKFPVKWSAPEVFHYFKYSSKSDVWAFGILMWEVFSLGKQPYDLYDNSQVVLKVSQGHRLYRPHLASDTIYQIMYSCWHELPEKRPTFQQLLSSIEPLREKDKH
Description: Residual activity of BMX at 1 uM by microplate scintillation counting.

Test [9] has as its target CDK1/Cyclin E (Homo sapiens) (UniProt P06493+P24864). Description: Residual activity of CDK1/Cyclin E at 1 uM by microplate scintillation counting. Format: protein-complex assay.
For test [10], the target named is Casein kinase I isoform alpha (Homo sapiens) (UniProt P48729). Description: Residual activity of CK1alpha1 at 0.1 uM by microplate scintillation counting.
In test [11] the target is Casein kinase I isoform gamma-3 (Homo sapiens) (UniProt Q9Y6M4). Briefly: Residual activity of CK1gamma3 at 0.1 uM by microplate scintillation counting.
The target in test [12] is Serine/threonine-protein kinase PAK 1 (Homo sapiens) (UniProt Q13153). Briefly: Residual activity of PAK1 at 0.1 uM by microplate scintillation counting.
Test [13] deals with Rho-associated protein kinase 1 (Homo sapiens) (UniProt Q13464). Briefly: Residual activity of ROCK1 at 10 uM by microplate scintillation counting.
In test [14] the target is T3, NUAK family SNF1-like kinase 2 (Homo sapiens) (UniProt Q9H093).
T3 sequence (whole entry): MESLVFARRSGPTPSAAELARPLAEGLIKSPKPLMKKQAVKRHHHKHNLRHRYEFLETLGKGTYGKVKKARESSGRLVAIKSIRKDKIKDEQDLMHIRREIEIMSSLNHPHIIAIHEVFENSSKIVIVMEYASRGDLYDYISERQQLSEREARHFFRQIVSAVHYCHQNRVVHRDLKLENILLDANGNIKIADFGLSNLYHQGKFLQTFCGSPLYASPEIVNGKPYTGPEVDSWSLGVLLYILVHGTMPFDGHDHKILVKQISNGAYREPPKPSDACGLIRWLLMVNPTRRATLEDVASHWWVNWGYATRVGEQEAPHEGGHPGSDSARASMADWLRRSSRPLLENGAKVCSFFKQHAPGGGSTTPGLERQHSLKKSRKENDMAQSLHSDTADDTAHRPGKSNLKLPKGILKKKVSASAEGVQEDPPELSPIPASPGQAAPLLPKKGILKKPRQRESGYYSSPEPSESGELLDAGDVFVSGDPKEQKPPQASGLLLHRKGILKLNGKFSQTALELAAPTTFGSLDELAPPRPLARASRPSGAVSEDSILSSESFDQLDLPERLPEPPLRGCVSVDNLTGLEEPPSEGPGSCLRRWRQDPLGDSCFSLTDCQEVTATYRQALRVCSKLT
Briefly: Residual activity of SNARK at 10 uM by microplate scintillation counting.

Test [15] has as its target Platelet-derived growth factor receptor beta (Homo sapiens, UniProt P09619). Briefly: Inhibition of PDGFRbeta in human HCT116 cells by cellular phosphorylation assay. In kind it is cell-based, HCT-116. In outline:
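Cells expressing PDGFRβ were treated with compound, then stimulated to give maximal autophosphorylation in controls. Cells were lysed, and receptor phosphorylation was quantified by sandwich ELISA with a receptor-specific capture antibody and an anti-phosphotyrosine antibody. EC50 from a sigmoidal curve relative to the stimulated high control. Nine concentrations, 1 nM–10 μM in half-log steps, each in duplicate.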

Test [16] deals with 3-phosphoinositide-dependent protein kinase 1 (Homo sapiens) (UniProt O15530). Description: Residual activity of PDK1 at 0.1 uM by microplate scintillation counting.
Test [17] concerns the target Epidermal growth factor receptor (Homo sapiens, UniProt P00533). Description: Inhibition of EGFR in human HCT116 cells by cellular phosphorylation assay.

Sequence of Mitogen-activated protein kinase 9 (Homo sapiens) (P45984 whole entry, looked up): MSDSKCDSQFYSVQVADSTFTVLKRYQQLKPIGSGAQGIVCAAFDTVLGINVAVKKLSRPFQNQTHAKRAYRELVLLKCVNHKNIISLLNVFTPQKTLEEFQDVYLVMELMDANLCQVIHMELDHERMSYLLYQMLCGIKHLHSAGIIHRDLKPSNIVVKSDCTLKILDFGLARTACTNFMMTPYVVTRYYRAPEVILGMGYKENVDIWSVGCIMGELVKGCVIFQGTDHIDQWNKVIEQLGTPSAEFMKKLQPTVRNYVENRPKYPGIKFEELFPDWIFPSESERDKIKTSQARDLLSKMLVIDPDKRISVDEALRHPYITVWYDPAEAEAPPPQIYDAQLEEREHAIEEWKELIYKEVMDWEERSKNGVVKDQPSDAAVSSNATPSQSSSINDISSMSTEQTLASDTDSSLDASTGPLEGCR
Sequence of CDK1/Cyclin E (Homo sapiens) (P06493 whole entry, looked up, canonical isoform): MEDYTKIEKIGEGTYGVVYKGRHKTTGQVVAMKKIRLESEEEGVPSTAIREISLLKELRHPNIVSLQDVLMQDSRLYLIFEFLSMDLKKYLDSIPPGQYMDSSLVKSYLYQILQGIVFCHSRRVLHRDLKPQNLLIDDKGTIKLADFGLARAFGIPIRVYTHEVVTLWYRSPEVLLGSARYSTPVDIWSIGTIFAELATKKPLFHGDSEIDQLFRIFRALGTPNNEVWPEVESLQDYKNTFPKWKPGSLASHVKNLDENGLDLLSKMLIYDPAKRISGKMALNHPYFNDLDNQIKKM
Sequence of CDK1/Cyclin E (Homo sapiens) (P24864 whole entry, looked up, canonical isoform): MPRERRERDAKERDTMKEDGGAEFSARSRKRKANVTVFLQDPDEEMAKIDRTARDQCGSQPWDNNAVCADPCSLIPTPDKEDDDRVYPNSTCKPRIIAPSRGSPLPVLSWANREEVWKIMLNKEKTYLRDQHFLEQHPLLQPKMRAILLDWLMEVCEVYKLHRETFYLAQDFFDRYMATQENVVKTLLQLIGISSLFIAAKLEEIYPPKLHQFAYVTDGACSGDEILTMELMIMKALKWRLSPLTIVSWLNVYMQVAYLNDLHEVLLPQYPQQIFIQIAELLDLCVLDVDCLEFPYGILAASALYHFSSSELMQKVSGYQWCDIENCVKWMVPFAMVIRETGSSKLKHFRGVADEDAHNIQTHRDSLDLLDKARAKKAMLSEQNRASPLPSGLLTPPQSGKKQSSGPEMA
Sequence of Serine/threonine-protein kinase PAK 1 (Homo sapiens) (Q13153 whole entry): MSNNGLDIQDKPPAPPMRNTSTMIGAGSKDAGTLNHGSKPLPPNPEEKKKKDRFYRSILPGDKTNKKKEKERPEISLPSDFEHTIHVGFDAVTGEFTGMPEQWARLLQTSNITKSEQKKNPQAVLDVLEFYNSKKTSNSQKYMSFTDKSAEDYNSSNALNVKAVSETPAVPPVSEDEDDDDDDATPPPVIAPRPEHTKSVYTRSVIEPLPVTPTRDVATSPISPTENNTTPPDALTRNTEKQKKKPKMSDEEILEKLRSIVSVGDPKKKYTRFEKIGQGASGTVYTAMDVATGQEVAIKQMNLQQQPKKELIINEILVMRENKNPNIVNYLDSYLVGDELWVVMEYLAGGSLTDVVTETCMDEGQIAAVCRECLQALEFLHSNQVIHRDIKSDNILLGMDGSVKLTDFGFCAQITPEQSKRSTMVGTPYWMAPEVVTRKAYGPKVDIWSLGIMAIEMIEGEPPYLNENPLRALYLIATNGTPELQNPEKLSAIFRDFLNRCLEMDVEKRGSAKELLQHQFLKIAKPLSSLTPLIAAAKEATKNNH
Sequence of RAC-beta serine/threonine-protein kinase (Homo sapiens) (P31751 whole entry): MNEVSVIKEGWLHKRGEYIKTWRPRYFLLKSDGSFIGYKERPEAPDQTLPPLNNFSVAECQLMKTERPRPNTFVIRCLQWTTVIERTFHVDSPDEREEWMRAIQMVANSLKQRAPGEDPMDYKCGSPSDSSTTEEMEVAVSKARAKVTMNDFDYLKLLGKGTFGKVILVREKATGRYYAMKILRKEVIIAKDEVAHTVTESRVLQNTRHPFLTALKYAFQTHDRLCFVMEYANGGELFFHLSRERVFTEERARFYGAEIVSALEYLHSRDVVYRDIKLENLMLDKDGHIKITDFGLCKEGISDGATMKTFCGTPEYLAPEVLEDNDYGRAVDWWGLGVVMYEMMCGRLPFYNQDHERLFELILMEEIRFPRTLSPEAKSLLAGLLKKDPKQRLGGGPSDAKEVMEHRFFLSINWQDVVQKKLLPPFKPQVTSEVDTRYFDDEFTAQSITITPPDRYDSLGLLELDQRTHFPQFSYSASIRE
Sequence of Rho-associated protein kinase 1 (Homo sapiens) (Q13464 2-1354 limits assumed): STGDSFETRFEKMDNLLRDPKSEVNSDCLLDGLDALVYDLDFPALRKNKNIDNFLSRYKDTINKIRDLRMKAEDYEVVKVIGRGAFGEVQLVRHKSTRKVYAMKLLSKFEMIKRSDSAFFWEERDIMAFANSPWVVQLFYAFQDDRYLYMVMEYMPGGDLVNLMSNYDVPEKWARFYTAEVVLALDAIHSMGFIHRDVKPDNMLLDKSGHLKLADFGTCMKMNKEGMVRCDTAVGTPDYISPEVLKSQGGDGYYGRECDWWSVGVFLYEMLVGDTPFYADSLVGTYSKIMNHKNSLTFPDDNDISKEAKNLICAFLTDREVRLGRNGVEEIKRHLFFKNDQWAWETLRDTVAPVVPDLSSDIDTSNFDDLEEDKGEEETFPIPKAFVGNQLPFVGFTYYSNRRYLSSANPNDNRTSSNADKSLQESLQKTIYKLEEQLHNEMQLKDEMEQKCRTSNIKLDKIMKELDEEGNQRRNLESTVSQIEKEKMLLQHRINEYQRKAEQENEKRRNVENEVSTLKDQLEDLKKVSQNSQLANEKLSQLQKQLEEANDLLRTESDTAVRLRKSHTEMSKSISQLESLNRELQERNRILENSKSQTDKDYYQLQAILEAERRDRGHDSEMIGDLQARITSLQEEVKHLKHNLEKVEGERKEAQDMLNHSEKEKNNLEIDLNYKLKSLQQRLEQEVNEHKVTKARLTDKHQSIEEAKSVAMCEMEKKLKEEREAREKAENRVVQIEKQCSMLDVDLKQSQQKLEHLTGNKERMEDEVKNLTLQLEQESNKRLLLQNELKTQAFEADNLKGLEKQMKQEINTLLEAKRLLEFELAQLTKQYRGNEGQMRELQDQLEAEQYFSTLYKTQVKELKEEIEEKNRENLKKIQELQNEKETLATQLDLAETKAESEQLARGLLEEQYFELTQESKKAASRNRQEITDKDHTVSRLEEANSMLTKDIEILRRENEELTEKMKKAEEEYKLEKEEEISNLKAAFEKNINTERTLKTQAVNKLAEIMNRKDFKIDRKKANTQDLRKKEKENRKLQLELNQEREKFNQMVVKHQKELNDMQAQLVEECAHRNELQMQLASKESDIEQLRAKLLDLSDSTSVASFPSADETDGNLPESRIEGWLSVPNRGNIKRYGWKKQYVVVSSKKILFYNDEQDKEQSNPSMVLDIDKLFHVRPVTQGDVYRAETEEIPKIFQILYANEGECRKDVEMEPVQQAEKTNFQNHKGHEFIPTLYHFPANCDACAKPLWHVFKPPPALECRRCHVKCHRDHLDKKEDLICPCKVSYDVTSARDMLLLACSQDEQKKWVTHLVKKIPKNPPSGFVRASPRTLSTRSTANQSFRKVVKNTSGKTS
Sequence of Casein kinase I isoform gamma-3 (Homo sapiens) (Q9Y6M4 whole entry, looked up, canonical isoform): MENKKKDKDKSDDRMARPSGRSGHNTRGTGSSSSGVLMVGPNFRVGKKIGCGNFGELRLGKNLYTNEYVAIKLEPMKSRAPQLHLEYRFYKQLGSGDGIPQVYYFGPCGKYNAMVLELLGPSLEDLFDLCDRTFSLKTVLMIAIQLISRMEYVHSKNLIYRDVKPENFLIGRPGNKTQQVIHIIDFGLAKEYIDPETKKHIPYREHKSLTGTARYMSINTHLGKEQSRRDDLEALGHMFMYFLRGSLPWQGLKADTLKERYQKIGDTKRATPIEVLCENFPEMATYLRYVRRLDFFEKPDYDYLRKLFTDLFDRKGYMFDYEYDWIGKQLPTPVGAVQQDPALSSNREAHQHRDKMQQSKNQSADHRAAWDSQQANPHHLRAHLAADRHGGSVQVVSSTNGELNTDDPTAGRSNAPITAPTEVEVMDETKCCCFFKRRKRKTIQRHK
Sequence of Casein kinase I isoform alpha (Homo sapiens) (P48729 2-337 limits assumed): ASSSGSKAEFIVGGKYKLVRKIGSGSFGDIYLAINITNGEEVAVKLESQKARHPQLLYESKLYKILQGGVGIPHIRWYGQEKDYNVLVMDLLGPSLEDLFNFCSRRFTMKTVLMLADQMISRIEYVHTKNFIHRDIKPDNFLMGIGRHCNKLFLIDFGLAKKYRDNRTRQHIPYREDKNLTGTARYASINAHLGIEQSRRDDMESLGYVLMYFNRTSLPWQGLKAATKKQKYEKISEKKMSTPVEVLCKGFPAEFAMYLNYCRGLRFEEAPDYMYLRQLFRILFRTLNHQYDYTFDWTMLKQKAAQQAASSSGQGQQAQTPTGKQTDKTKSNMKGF
Sequence of 3-phosphoinositide-dependent protein kinase 1 (Homo sapiens) (O15530 whole entry, looked up): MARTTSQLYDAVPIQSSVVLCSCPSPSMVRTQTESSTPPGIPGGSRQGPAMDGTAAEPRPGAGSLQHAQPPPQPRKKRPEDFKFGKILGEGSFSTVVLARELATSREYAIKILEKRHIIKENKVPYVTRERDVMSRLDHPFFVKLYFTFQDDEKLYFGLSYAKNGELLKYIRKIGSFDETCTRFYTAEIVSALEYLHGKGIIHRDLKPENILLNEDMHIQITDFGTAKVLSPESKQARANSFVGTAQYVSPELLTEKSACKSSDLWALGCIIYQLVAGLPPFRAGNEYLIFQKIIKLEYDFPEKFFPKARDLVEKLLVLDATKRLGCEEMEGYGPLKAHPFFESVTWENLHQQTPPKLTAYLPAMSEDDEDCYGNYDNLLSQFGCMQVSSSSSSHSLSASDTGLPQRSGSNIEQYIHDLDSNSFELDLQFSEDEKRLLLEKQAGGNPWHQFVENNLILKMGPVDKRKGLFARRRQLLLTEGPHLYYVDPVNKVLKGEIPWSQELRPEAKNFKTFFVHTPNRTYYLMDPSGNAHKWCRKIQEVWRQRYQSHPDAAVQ

With `COc1cc2c(Oc3ccc(-c4nc5ccccc5s4)cc3)ncnc2cc1OCCCN1CCCC1`, the residual activity in [1] stood at 80%; in test [2], 112%; in test [3], 89%; in test [4], 74%; in test [5], 81%; in test [6], 93%. The residual activity is 91% in test [7]; 127% in test [8]; 85% in test [9]; 102% in test [10]; 94% in test [11]; 99% in test [12]. Also, the residual activity in test [13] was found to be 81%; in test [14], 82%; in [16], 95%. A half-maximal response in [15] (EC50) required 2 µM.
On to `COc1cc2c(Oc3ccc(-c4nc5ccccc5s4)cc3F)ncnc2cc1OCCCN1CCN(C)CC1`, for which the residual activity in test [1] was 72%; in [2], 97%; in test [3], 103%; in test [4] it was 53%; in [5] it was 58%; in test [6], 122%. Further, the residual activity in test [7] amounted to 113%; in test [8] it was 128%; in test [9], 90%; in test [10] it was 93%; in test [11], 90%; in test [12], 93%. Also, the results for the residual activity in test [13], in test [14] and in test [16] were 73%, 62% and 97%, respectively. Besides, in test [17], the EC50 was > 10 µM.
For `COc1cc2c(Oc3ccc(-c4nc5ccccc5s4)cc3)ncnc2cc1OCCCN1CCN(C)CC1`, the residual activity came out at 96% in [1]; 103% in test [2]; 108% in [3]; 59% in [4]; 68% in test [5]; 96% in [6]. Further, the residual activity in test [7] turned out to be 83%; in test [8], 122%; in [9], 88%; in test [10], 101%; in [11], 76%; in test [12], 97%. Also, the residual activity in [13] was determined as 68%; in test [14], 92%; in test [16] it was 95%. The half-maximal effective concentration (EC50) in test [15] turned out to be 0.17 µM.
